Legend:
MDA-MB-231 [1] = assay: Antiproliferative activity against human MDA-MB-231 cells expressing NRP1 assessed as cell viability measured after 48 hrs by MTT assay; type: functional, cell-based; settings: MDA-MB-231, 48 h
MDA-MB-231 [2] = assay: Antiproliferative activity against human MDA-MB-231 cells expressing NRP1 assessed as cell viability measured after 72 hrs by MTT assay; type: functional, cell-based; settings: MDA-MB-231, 72 h
BT-549 [3] = assay: Antiproliferative activity against human BT549 cells expressing NRP1 assessed as cell viability measured after 48 hrs by MTT assay; type: functional, cell-based; settings: BT-549, 48 h
BT-549 [4] = assay: Antiproliferative activity against human BT549 cells expressing NRP1 assessed as cell viability measured after 72 hrs by MTT assay; type: functional, cell-based; settings: BT-549, 72 h
[5] = Chemical stability of compound in DMSO/aqueous buffer at 1 mg at pH 0.9 to 8.4 incubated at 25 degree C and measured upto 16 days by HPLC analysis; type: physicochemical; settings: read-out: Stability
Summary of the method: (§1)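 Compound held in aqueous buffers at pH 0.9, 7.4 and 8.4 at 25 °C or 37 °C for up to 16 days; the chromatographic profile was followed by HPLC.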

[6] = Chemical stability of compound in DMSO/aqueous buffer at 1 mg at pH 0.9 to 8.4 incubated at 37 degree C and measured upto 16 days by HPLC analysis; type: physicochemical; settings: read-out: Stability; summary of the method: as §1
[7] = Retention time of compound in pH 0.91 at 1 mg incubated at 37 degree C by HPLC analysis; type: physicochemical; summary of the method: as §1
[8] = Retention time of compound in pH 7.4 at 1 mg incubated at 37 degree C by HPLC analysis; type: physicochemical; summary of the method: as §1
[9] = Retention time of compound at in pH 8.4 at 1 mg incubated at 37 degree C by HPLC analysis; type: physicochemical; summary of the method: as §1
[10] = Retention time of compound at 1mg measured immediately by HPLC analysis; type: physicochemical
[11] = Drug uptake in human MDA-MB-231 cells at 2 uM incubated at 37 degree C measured after 3 days by HPLC analysis; type: ADME, cell-based; settings: mda-mb-231, 72 h
Summary of the method: (§2)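 MDA-MB-231 or BT-549 breast cancer cells were cultured with […] of compound for three days at 37 °C. Supernatant was analysed by HPLC. Cells were then washed and lysed with methanol, and the intracellular compound was measured by quantitative HPLC dosage, giving mol per sample.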

[12] = Drug uptake in human BT549 cells at 2 uM incubated at 37 degree C measured after 3 days by HPLC analysis; type: ADME, cell-based; settings: bt-549, 72 h; summary of the method: as §2
[13] = Retention time of compound in human MDA-MB-231 cell lysates at 2 uM incubated at 37 degree C measured after 3 days by HPLC analysis; type: ADME, subcellular, Lysate; settings: mda-mb-231, 72 h; summary of the method: as §2
[14] = Retention time of compound in human BT549 cell lysates at 2 uM incubated at 37 degree C measured after 3 days by HPLC analysis; type: ADME, subcellular, Lysate; settings: bt-549, 72 h; summary of the method: as §2
[15] = Retention time of compound in human MDA-MB-231 cells at 2 uM incubated at 37 degree C measured after 3 days by HPLC analysis; type: ADME, cell-based; settings: mda-mb-231, 72 h; summary of the method: as §2
[16] = Retention time of compound in human BT549 cells at 2 uM incubated at 37 degree C measured after 3 days by HPLC analysis; type: ADME, cell-based; settings: bt-549, 72 h; summary of the method: as §2
MDA-MB-231 [17] = assay: Antitumour activity against human MDA-MB-231 cells xenografted in nude mouse assessed as reduction in tumour growth at 50 mg/kg, po administered every 3 days for 20 days and measured 3 times a week by caliper method relative to control; settings: MDA-MB-231, po, read-out: TGI

IC50 (MDA-MB-231 [1])	IC50 (MDA-MB-231 [2])	IC50 (BT-549 [3])	IC50 (BT-549 [4])	remaining at 384 h [5]	remaining at 384 h [6]	Retention_time [7]	Retention_time [8]	Retention_time [9]	Retention_time [10]	Drug uptake [11]	Drug uptake [12]	Retention_time [13]	Retention_time [14]	Retention_time [15]	Retention_time [16]	Compound	inhibition in vivo at 50 mg/kg (MDA-MB-231 [17])
4.9 µM	0.2 µM	2.1 µM	0.1 µM	100%	100%	4.058 min	4.067 min	4.05 min	4.075 min	5.14 nmol	1.4 nmol	4.025 min	3.992 min	4.492 min	4.05 min	CCOc1ccccc1NC(=O)c1ccc(C)c(S(=O)(=O)Nc2ccc(C)cc2)c1	> 60%
2.6 µM	3.7 µM	2.2 µM	3.5 µM													CCN(CC)CCNC(=O)c1c(C)[nH]c(/C=C2\C(=O)Nc3ccc(F)cc32)c1C [SUNITINIB]	

From ChEMBL document CHEMBL4406901, “Synthesis, 3D-structure and stability analyses of NRPa-308, a new promising anti-cancer agent” (Bioorg Med Chem Lett, 2019)
